Measurements collected from several papers.
Lines come from different studies, so protocols differ.
Target: Alpha-1D adrenergic receptor (ADRA1D, Homo sapiens, UniProt P25100)
Tested at: 10 µM
One construct used (P25100 1-572): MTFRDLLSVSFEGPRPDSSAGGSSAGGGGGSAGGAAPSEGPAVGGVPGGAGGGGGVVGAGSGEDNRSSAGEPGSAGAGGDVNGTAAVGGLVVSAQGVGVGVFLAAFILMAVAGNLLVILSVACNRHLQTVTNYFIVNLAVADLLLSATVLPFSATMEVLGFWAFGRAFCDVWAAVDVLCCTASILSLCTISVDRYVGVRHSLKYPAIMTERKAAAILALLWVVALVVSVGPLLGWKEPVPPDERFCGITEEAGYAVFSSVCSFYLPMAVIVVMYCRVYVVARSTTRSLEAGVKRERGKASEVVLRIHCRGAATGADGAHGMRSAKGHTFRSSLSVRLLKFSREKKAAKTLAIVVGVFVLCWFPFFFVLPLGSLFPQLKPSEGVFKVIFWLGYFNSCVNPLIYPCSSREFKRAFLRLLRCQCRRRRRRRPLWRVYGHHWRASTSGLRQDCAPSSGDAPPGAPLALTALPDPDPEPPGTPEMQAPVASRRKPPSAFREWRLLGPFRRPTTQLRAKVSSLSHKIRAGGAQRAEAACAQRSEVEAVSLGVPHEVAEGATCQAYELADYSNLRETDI

| SMILES | effect on | method | inhibition |
| --- | --- | --- | --- |
| CC(=O)C1=C(C)N(c2cccc(C(F)(F)F)c2)C(=O)N[C@H]1c1ccc(C#N)nc1 | ligand displacement |  | 7.7% |
| O=C(Nc1ccc(S(=O)(=O)N2CCC(Cl)CC2)cc1)c1ccc([N+](=O)[O-])o1 | ligand displacement | radioligand | 8% |
| CC(C)(C)OC(=O)N1CCCC1CNC1CCC(c2cc(F)ccc2F)(S(=O)(=O)c2ccc(Cl)cc2)CC1 (centres unmarked) | cell-free assay |  | 22.5% |
| N#Cc1cc(Cn2c(N3CCCC3)nc3ccccc32)ccc1F | ligand displacement |  | -11.1% |
| CCN(Cc1ccccc1C(F)(F)F)C(=O)C1CCN(S(=O)(=O)c2ccc3[nH]ncc3c2)CC1 | ligand displacement | radioligand | 5% |
| CCN(CC)c1ccc(C2Nc3ccc(C(=O)c4ccccc4)cc3NC3=C2C(=O)CC(C)(C)C3)cc1 (centres unmarked) | ligand displacement | radioligand | 8% |
| CCCNc1nc2ccccc2n1Cc1ccc(Cl)cc1 | ligand displacement |  | 10.2% |
| O=C(c1ccc(F)cc1)N(Cc1ccccc1)C1CCCCC1 | cell-free assay |  | 7% |
